Our source for the Relative potency values is ChEMBL document CHEMBL1129650, “Structure-activity relationships of novel hematoregulatory peptides” (1996).

Bridge positions count the residues as written; N and C are the ends. Square brackets hold non-standard residues; d marks the D form. Peptide text beside a SMILES is read from it. I, II: the chains in the order shown. pGlu = O=C1CC[C@@H](C(=O)O)N1 A value given as a limit tells only on which side of the number the result lay.

The experiment relates to C6. Kind of experiment: Relative potency for induction of Colony-Stimulating activity(CSA) of C6 stromal line. In kind it is functional, Mus musculus. More on the design: reference not given here. The procedure, abridged: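 Murine C6 stromal cells (or subclone C6.4) were grown to confluence in RPMI with 10% FBS, then switched to serum-free medium with peptide (initially 0.001–1000 ng/mL, log doses, duplicate wells). Exposure was 1 h at 37 °C, followed by washing, and conditioned supernatant was collected 24 h later. Supernatant (10–2.5% v/v) plus C57Bl/6 femoral marrow went into 0.3% agar with 15% FBS for 7 days. Colonies of >50 cells were counted in triplicate. EC50 was taken from the ascending curve and expressed relative to the reference peptide.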
With `NCCCC[C@H](NC(=O)[C@H](CCCC[C@H](NC(=O)[C@H](CC(=O)O)NC(=O)[C@H](CC(=O)O)NC(=O)[C@@H]1CCC(=O)N1)C(=O)N[C@@H](CCCCN)C(=O)O)NC(=O)[C@H](CC(=O)O)NC(=O)[C@H](CC(=O)O)NC(=O)[C@@H]1CCC(=O)N1)C(=O)O`, the Relative potency was 1.

For `N=C(N)NCCC[C@@H](NC(=O)[C@H](CCCC[C@H](NC(=O)[C@H](CC(=O)O)NC(=O)[C@H](CCC(=O)O)NC(=O)[C@@H]1CCC(=O)N1)C(=O)N[C@H](CCCNC(=N)N)C(=O)O)NC(=O)[C@H](CC(=O)O)NC(=O)[C@H](CCC(=O)O)NC(=O)[C@@H]1CCC(=O)N1)C(=O)O`, the Relative potency is reported as below 1e-06.

Take `NCCCC[C@H](NC(=O)[C@H](CC[C@H](NC(=O)[C@H](CC(=O)O)NC(=O)[C@H](CO)NC(=O)c1ccccn1)C(=O)N[C@@H](CCCCN)C(=O)O)NC(=O)[C@H](CC(=O)O)NC(=O)[C@H](CO)NC(=O)c1ccccn1)C(=O)O`: the Relative potency is reported as 10000.

The compound `NCCCC[C@H](NC(=O)[C@H](CCCC[C@H](NC(=O)[C@H](CC(=O)O)NC(=O)[C@H](CCC(=O)O)NC(=O)c1cccs1)C(=O)N[C@@H](CCCCN)C(=O)O)NC(=O)[C@H](CC(=O)O)NC(=O)[C@H](CCC(=O)O)NC(=O)c1cccs1)C(=O)O` gave a Relative potency below 1e-06.

Compound `NCCCC[C@H](NC(=O)[C@H](CCCCC[C@H](NC(=O)[C@H](CC(=O)O)NC(=O)[C@H](CCC(=O)O)NC(=O)[C@@H]1CCC(=O)N1)C(=O)N[C@@H](CCCCN)C(=O)O)NC(=O)[C@H](CC(=O)O)NC(=O)[C@H](CCC(=O)O)NC(=O)[C@@H]1CCC(=O)N1)C(=O)O` displayed a Relative potency below 1e-06.

Turning to `NCCCC[C@H](NC(=O)[C@H](CC[C@H](NC(=O)[C@H](CC(=O)O)NC(=O)[C@H](CCC(=O)O)NC(=O)[C@@H]1CCC(=O)N1)C(=O)N[C@@H](CCCCN)C(=O)O)NC(=O)[C@H](CC(=O)O)NC(=O)[C@H](CCC(=O)O)NC(=O)[C@@H]1CCC(=O)N1)C(=O)O`, the Relative potency was 1000.

`NCCCC[C@H](NC(=O)[C@H](CCCC[C@H](NC(=O)[C@H](CC(=O)O)NC(=O)[C@H](CCC(=O)O)NC(=O)[C@H]1CCC(=O)N1)C(=O)N[C@@H](CCCCN)C(=O)O)NC(=O)[C@H](CC(=O)O)NC(=O)[C@H](CCC(=O)O)NC(=O)[C@H]1CCC(=O)N1)C(=O)O` returned a Relative potency of 0.0001.

For the compound `NCCCC[C@H](NC(=O)[C@H](CSSC[C@H](NC(=O)[C@H](CC(=O)O)NC(=O)[C@H](CCC(=O)O)NC(=O)[C@@H]1CCC(=O)N1)C(=O)N[C@@H](CCCCN)C(=O)O)NC(=O)[C@H](CC(=O)O)NC(=O)[C@H](CCC(=O)O)NC(=O)[C@@H]1CCC(=O)N1)C(=O)O` (I: [pGlu]EDCK-OH / II: [pGlu]EDCK-OH; disulfide I:4-II:4), the Relative potency stood at 0.01.

In the case of `NCCCC[C@H](NC(=O)[C@H](CCCC[C@H](NC(=O)[C@H](CC(=O)O)NC(=O)[C@H](CCC(=O)O)NC(=O)[C@@H]1CCCO1)C(=O)N[C@@H](CCCCN)C(=O)O)NC(=O)[C@H](CC(=O)O)NC(=O)[C@H](CCC(=O)O)NC(=O)[C@@H]1CCCO1)C(=O)O`, the Relative potency is on record as below 1e-06.

Turning to `NCCCC[C@@H](CO)NC(=O)[C@H](CCCC[C@H](NC(=O)[C@H](CC(=O)O)NC(=O)[C@H](CCC(=O)O)NC(=O)[C@@H]1CCC(=O)N1)C(=O)N[C@H](CO)CCCCN)NC(=O)[C@H](CC(=O)O)NC(=O)[C@H](CCC(=O)O)NC(=O)[C@@H]1CCC(=O)N1`, the Relative potency was below 1e-06.

`NCCCC[C@H](NC(=O)[C@H](CCCCCC[C@H](NC(=O)[C@H](CC(=O)O)NC(=O)[C@H](CCC(=O)O)NC(=O)[C@@H]1CCC(=O)N1)C(=O)N[C@@H](CCCCN)C(=O)O)NC(=O)[C@H](CC(=O)O)NC(=O)[C@H](CCC(=O)O)NC(=O)[C@@H]1CCC(=O)N1)C(=O)O` registered a Relative potency below 1e-06.

The compound `NCCCC[C@H](NC(=O)[C@H](CCCC[C@H](NC(=O)[C@@H](CC(=O)O)NC(=O)[C@H](CCC(=O)O)NC(=O)[C@@H]1CCC(=O)N1)C(=O)N[C@@H](CCCCN)C(=O)O)NC(=O)[C@@H](CC(=O)O)NC(=O)[C@H](CCC(=O)O)NC(=O)[C@@H]1CCC(=O)N1)C(=O)O` had a Relative potency below 1e-06.

`NCCCC[C@H](NC(=O)[C@H](CC[C@H](NC(=O)[C@H](CC(=O)O)NC(=O)[C@H](CCC(=O)O)NC(=O)c1ccccn1)C(=O)N[C@@H](CCCCN)C(N)=O)NC(=O)[C@H](CC(=O)O)NC(=O)[C@H](CCC(=O)O)NC(=O)c1ccccn1)C(N)=O`: the Relative potency was found to be 100.

In turn, `NCCCC[C@H](NC(=O)[C@H](CCCC[C@H](NC(=O)[C@H](CC(=O)O)NC(=O)[C@H](CO)NC(=O)c1ccccn1)C(=O)N[C@@H](CCCCN)C(=O)O)NC(=O)[C@H](CC(=O)O)NC(=O)[C@H](CO)NC(=O)c1ccccn1)C(=O)O` came in with a Relative potency of 100.

`NCCCC[C@H](NC(=O)[C@H](CCCC[C@H](NC(=O)[C@H](CC(=O)O)NC(=O)[C@H](CCC(=O)O)NC(=O)[C@@H]1CCC(=O)N1)C(=O)N[C@@H](CCCCN)C(N)=O)NC(=O)[C@H](CC(=O)O)NC(=O)[C@H](CCC(=O)O)NC(=O)[C@@H]1CCC(=O)N1)C(N)=O`: the Relative potency stood at 1.

`NCCCC[C@H](NC(=O)[C@H](CCC(=O)O)NC(=O)[C@@H]1CCC(=O)N1)C(=O)N[C@@H](CCCC[C@H](NC(=O)[C@H](CCCCN)NC(=O)[C@H](CCC(=O)O)NC(=O)[C@@H]1CCC(=O)N1)C(=O)N[C@@H](CC(=O)O)C(=O)O)C(=O)N[C@@H](CC(=O)O)C(=O)O`: the Relative potency was below 1e-06.

`NCCCC[C@@H](NC(=O)[C@H](CCCC[C@H](NC(=O)[C@H](CC(=O)O)NC(=O)[C@H](CCC(=O)O)NC(=O)[C@@H]1CCC(=O)N1)C(=O)N[C@H](CCCCN)C(=O)O)NC(=O)[C@H](CC(=O)O)NC(=O)[C@H](CCC(=O)O)NC(=O)[C@@H]1CCC(=O)N1)C(=O)O` yielded a Relative potency below 1e-06.

In turn, `NCCCC[C@H](NC(=O)[C@H](CCCC[C@H](NC(=O)[C@H](CCC(=O)O)NC(=O)[C@H](CCC(=O)O)NC(=O)[C@@H]1CCC(=O)N1)C(=O)N[C@@H](CCCCN)C(=O)O)NC(=O)[C@H](CCC(=O)O)NC(=O)[C@H](CCC(=O)O)NC(=O)[C@@H]1CCC(=O)N1)C(=O)O` came in with a Relative potency of 1.

Compound `NCCCC[C@H](NC(=O)[C@H](CCCC[C@H](NC(=O)[C@H](CC(=O)O)NC(=O)[C@H](CCC(=O)O)NC(=O)c1ccc2ccccc2n1)C(=O)N[C@@H](CCCCN)C(=O)O)NC(=O)[C@H](CC(=O)O)NC(=O)[C@H](CCC(=O)O)NC(=O)c1ccc2ccccc2n1)C(=O)O` had a Relative potency below 1e-06.

With `NCCCC[C@H](NC(=O)[C@H](CCC[C@H](NC(=O)[C@H](CC(=O)O)NC(=O)[C@H](CCC(=O)O)NC(=O)[C@@H]1CCC(=O)N1)C(=O)N[C@@H](CCCCN)C(=O)O)NC(=O)[C@H](CC(=O)O)NC(=O)[C@H](CCC(=O)O)NC(=O)[C@@H]1CCC(=O)N1)C(=O)O`, the Relative potency was below 1e-06.

`NCCCC[C@H](NC(=O)[C@H](CCCC[C@H](NC(=O)[C@H](CC(=O)O)NC(=O)[C@H](CCC(=O)O)NC(=O)C1CCCCC1)C(=O)N[C@@H](CCCCN)C(=O)O)NC(=O)[C@H](CC(=O)O)NC(=O)[C@H](CCC(=O)O)NC(=O)C1CCCCC1)C(=O)O` registered a Relative potency below 1e-06.

For the compound `NCCCC[C@H](NC(=O)[C@H](CCCC[C@H](NC(=O)[C@H](CC(=O)O)NC(=O)[C@H](CO)NC(=O)[C@@H]1CCC(=O)N1)C(=O)N[C@@H](CCCCN)C(=O)O)NC(=O)[C@H](CC(=O)O)NC(=O)[C@H](CO)NC(=O)[C@@H]1CCC(=O)N1)C(=O)O`, the Relative potency was 10.

In the case of `NCCCC[C@H](NC(=O)[C@@H](CCCC[C@@H](NC(=O)[C@H](CC(=O)O)NC(=O)[C@H](CCC(=O)O)NC(=O)[C@@H]1CCC(=O)N1)C(=O)N[C@@H](CCCCN)C(=O)O)NC(=O)[C@H](CC(=O)O)NC(=O)[C@H](CCC(=O)O)NC(=O)[C@@H]1CCC(=O)N1)C(=O)O`, the Relative potency is recorded as below 1e-06.

As for `NC(=O)CC[C@H](NC(=O)[C@H](CC[C@H](NC(=O)[C@H](CO)NC(=O)[C@H](CO)NC(=O)c1ccccn1)C(=O)N[C@@H](CCC(N)=O)C(N)=O)NC(=O)[C@H](CO)NC(=O)[C@H](CO)NC(=O)c1ccccn1)C(N)=O`, the Relative potency was below 1e-06.

In the case of `CCCC[C@H](NC(=O)[C@H](CCCC[C@H](NC(=O)[C@H](C)NC(=O)[C@H](CO)NC(=O)c1ccccn1)C(=O)N[C@@H](CCCC)C(N)=O)NC(=O)[C@H](C)NC(=O)[C@H](CO)NC(=O)c1ccccn1)C(N)=O`, the Relative potency is below 1e-06.

In turn, `NCCC[C@H](NC(=O)[C@H](CCCC[C@H](NC(=O)[C@H](CC(=O)O)NC(=O)[C@H](CCC(=O)O)NC(=O)[C@@H]1CCC(=O)N1)C(=O)N[C@@H](CCCN)C(=O)O)NC(=O)[C@H](CC(=O)O)NC(=O)[C@H](CCC(=O)O)NC(=O)[C@@H]1CCC(=O)N1)C(=O)O` yielded a Relative potency below 1e-06.

Consider `NCCCC[C@H](NC(=O)[C@H](CCCC[C@H](NC(=O)[C@H](CC(=O)O)NC(=O)[C@H](CCC(=O)O)NC(=O)[C@@H]1CCC(=O)N1)C(=O)N[C@@H](CCCCN)C(=O)O)NC(=O)[C@H](CC(=O)O)NC(=O)[C@H](CCC(=O)O)NC(=O)[C@@H]1CCC(=O)N1)C(=O)O` [GLASPIMOD], for which the Relative potency came out at 1.
